# Tests used:
# Calf thymus DNA [1] = assay: Binding affinity to calf thymus DNA assessed as change in melting temperature at 10 uM by spectrophotometer analysis; type: nucleic-acid assay; conditions: Bos taurus
# Method in brief: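 Drug at 1×10^-5 M with 15 μg/mL calf thymus DNA in 5 mM phosphate buffer, pH 7.4. Absorbance followed at 260 nm while temperature rose at 1.0 °C/min to give the melting temperature.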
# Calf thymus DNA [2] = assay: Binding affinity to calf thymus DNA assessed as inhibition of DNA-dependent Escherichia coli RNA polymerase activity by measuring [14C]ATP incorporation at 0.1 mM by liquid scintillation spectrometer analysis; type: nucleic-acid assay; conditions: Bos taurus
# Method in brief: (§1)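 0.125 mL mix: Tris-HCl pH 8.0 5 μmol, MgCl2 1.25 μmol, β-mercaptoethanol 1.25 μmol, CTP/UTP/GTP 0.019 μmol each, [8-14C]ATP 0.019 μmol, calf thymus DNA 3.65 μg. Compound in 5 μL MeOH (MeOH-only controls) added before the E. coli enzyme. Incubated 10 min at 37. Acid-insoluble label collected by filter-disk method and scintillation counted. Triplicates.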
# Calf thymus DNA [3] = assay: Binding affinity to calf thymus DNA assessed as inhibition of DNA-dependent Escherichia coli RNA polymerase activity by measuring [14C]ATP incorporation at 50 uM by liquid scintillation spectrometer analysis; type: nucleic-acid assay; conditions: Bos taurus; method in brief: as §1
# Calf thymus DNA [4] = assay: Binding affinity to calf thymus DNA assessed as inhibition of DNA-dependent Escherichia coli RNA polymerase activity by measuring [14C]ATP incorporation at 10 uM by liquid scintillation spectrometer analysis; type: nucleic-acid assay; conditions: Bos taurus; method in brief: as §1
# Calf thymus DNA [5] = assay: Binding affinity to calf thymus DNA assessed as inhibition of DNA-dependent Escherichia coli RNA polymerase activity by measuring [14C]ATP incorporation at 7.5 uM by liquid scintillation spectrometer analysis; type: nucleic-acid assay; conditions: Bos taurus; method in brief: as §1
# Calf thymus DNA [6] = assay: Binding affinity to calf thymus DNA assessed as inhibition of DNA-dependent Escherichia coli RNA polymerase activity by measuring [14C]ATP incorporation at 5 uM by liquid scintillation spectrometer analysis; type: nucleic-acid assay; conditions: Bos taurus; method in brief: as §1
# Calf thymus DNA [7] = assay: Binding affinity to calf thymus DNA assessed as inhibition of DNA-dependent Escherichia coli RNA polymerase activity by measuring [14C]ATP incorporation at 2.5 uM by liquid scintillation spectrometer analysis; type: nucleic-acid assay; conditions: Bos taurus; method in brief: as §1
# Calf thymus DNA [8] = assay: Binding affinity to calf thymus DNA assessed as inhibition of DNA-dependent Escherichia coli RNA polymerase activity by measuring [14C]ATP incorporation by liquid scintillation spectrometer analysis; type: nucleic-acid assay; conditions: for inhibition: Bos taurus; for IC50: read-out: I50; method in brief: as §1
# P388 [9] = assay: Antitumor activity against mouse P388 cells assessed as mean animal survival time at 25 mg/kg administered qd for 1 to 9 days relative to control; type: functional
# Method in brief: (§2)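 P-388 leukemia survival test. The value is T/C: mean or median survival time of treated animals divided by that of control animals, expressed as a percentage. A compound counts as active if it gives reproducible T/C values of 125% or more.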
# [10] = Retardation factor of the compound using n-BuOH-AcOH-H2O at ratio of 3:1:2 as solvent system by silica gel based chromatography; type: physicochemical
# P388 [11] = assay: Antitumor activity against mouse P388 cells assessed as mean animal survival time at 6.25 mg/kg administered qd for 1 to 9 days relative to control; type: functional; method in brief: as §2
# P388 [12] = assay: Antitumor activity against mouse P388 cells assessed as mean animal survival time at 12.5 mg/kg administered qd for 1 to 9 days relative to control; type: functional; method in brief: as §2
# P388 [13] = assay: Antitumor activity against mouse P388 cells assessed as mean animal survival time at 100 mg/kg administered qd for 1 to 9 days relative to control; type: functional; method in brief: as §2
# P388 [14] = assay: Antitumor activity against mouse P388 cells assessed as mean animal survival time at 400 mg/kg administered qd for 1 to 9 days relative to control; type: functional; method in brief: as §2
smiles,measurement,setting,value
Cc1cc(NCCCCCCCNc2cc(C)nc3cc(N)ccc23)c2ccc(N)cc2n1,ΔTm,Calf thymus DNA [1],17 °C
same,inhibition,Calf thymus DNA [2],98%
same,inhibition,Calf thymus DNA [3],98%
same,inhibition,Calf thymus DNA [4],63%
same,inhibition,Calf thymus DNA [5],24%
same,inhibition,Calf thymus DNA [6],0%
same,inhibition,Calf thymus DNA [7],0%
same,inhibition,Calf thymus DNA [8],Dose-dependent effect
Cc1cc(NCCCNCCCNc2cc(C)nc3cc([N+](=O)[O-])ccc23)c2ccc([N+](=O)[O-])cc2n1.Cl,T/C,P388 [9],150%
same,Rf,[10],0.69
CC(=O)O.Cc1cc(NCCCCCCCNc2cc(C)nc3cc(N)ccc23)c2ccc(N)cc2n1,T/C,P388 [11],196%
Cc1cc(NCCCNCCCNc2cc(C)nc3cc(N)ccc23)c2ccc(N)cc2n1.Cl,IC50,Calf thymus DNA [8],6 µM
same,Rf,[10],0.57
Cc1cc(NCCCCCCNc2cc(C)nc3cc(N)ccc23)c2ccc(N)cc2n1.Cl,IC50,Calf thymus DNA [8],6 µM
same,Rf,[10],0.6
Cc1cc(NCCCCCCCCNc2cc(C)nc3cc(N)ccc23)c2ccc(N)cc2n1,ΔTm,Calf thymus DNA [1],18.5 °C
same,inhibition,Calf thymus DNA [2],97%
same,inhibition,Calf thymus DNA [3],95%
same,inhibition,Calf thymus DNA [4],95%
same,inhibition,Calf thymus DNA [5],91%
same,inhibition,Calf thymus DNA [6],38%
same,inhibition,Calf thymus DNA [7],0%
same,inhibition,Calf thymus DNA [8],Dose-dependent effect
Cc1cc(NCCCNCCCNc2cc(C)nc3cc(N)ccc23)c2ccc(N)cc2n1,ΔTm,Calf thymus DNA [1],22.5 °C
same,inhibition,Calf thymus DNA [2],94%
same,inhibition,Calf thymus DNA [3],98%
same,inhibition,Calf thymus DNA [4],96%
same,inhibition,Calf thymus DNA [5],31%
same,inhibition,Calf thymus DNA [6],9%
same,inhibition,Calf thymus DNA [7],0%
same,inhibition,Calf thymus DNA [8],Dose-dependent effect
Cc1cc(NCCCCNCCCNc2cc(C)nc3cc(N)ccc23)c2ccc(N)cc2n1,ΔTm,Calf thymus DNA [1],19.5 °C
same,inhibition,Calf thymus DNA [2],92%
same,inhibition,Calf thymus DNA [3],94%
same,inhibition,Calf thymus DNA [4],95%
same,inhibition,Calf thymus DNA [5],38%
same,inhibition,Calf thymus DNA [6],17%
same,inhibition,Calf thymus DNA [7],0%
same,inhibition,Calf thymus DNA [8],Dose-dependent effect
CC(=O)O.Cc1cc(NCCCCNCCCNc2cc(C)nc3cc(N)ccc23)c2ccc(N)cc2n1,T/C,P388 [9],165%
Cc1cc(NCCCCCCCCNc2cc(C)nc3cc(N)ccc23)c2ccc(N)cc2n1.Cl,IC50,Calf thymus DNA [8],6 µM
same,Rf,[10],0.7
Cc1cc(NCCCCCCCNc2cc(C)nc3cc([N+](=O)[O-])ccc23)c2ccc([N+](=O)[O-])cc2n1.Cl,T/C,P388 [12],149%
same,Rf,[10],0.79
Cc1cc(NCCCCNCCCNc2cc(C)nc3cc(N)ccc23)c2ccc(N)cc2n1.Cl,IC50,Calf thymus DNA [8],6 µM
same,Rf,[10],0.5
CC(=O)O.Cc1cc(NCCCCCCCCNc2cc(C)nc3cc(N)ccc23)c2ccc(N)cc2n1,T/C,P388 [11],134%
Cc1cc(NCCCCCCCNc2cc(C)nc3cc(N)ccc23)c2ccc(N)cc2n1.Cl,IC50,Calf thymus DNA [8],6 µM
same,Rf,[10],0.63
Cc1cc(NCCCCNCCCNc2cc(C)nc3cc([N+](=O)[O-])ccc23)c2ccc([N+](=O)[O-])cc2n1.Cl,T/C,P388 [12],150%
same,Rf,[10],0.73
CC(=O)O.Cc1cc(NCCCNCCCNc2cc(C)nc3cc(N)ccc23)c2ccc(N)cc2n1,T/C,P388 [12],150%
CC(=O)O.Cc1cc(NCCCCCCNc2cc(C)nc3cc(N)ccc23)c2ccc(N)cc2n1,T/C,P388 [9],158%
Cc1cc(NCCCCCCNc2cc(C)nc3cc([N+](=O)[O-])ccc23)c2ccc([N+](=O)[O-])cc2n1.Cl,T/C,P388 [13],99%
same,Rf,[10],0.77
Cc1cc(NCCCCCCNc2cc(C)nc3cc(N)ccc23)c2ccc(N)cc2n1,ΔTm,Calf thymus DNA [1],19 °C
same,inhibition,Calf thymus DNA [2],97%
same,inhibition,Calf thymus DNA [3],93%
same,inhibition,Calf thymus DNA [4],91%
same,inhibition,Calf thymus DNA [5],50%
same,inhibition,Calf thymus DNA [6],29%
same,inhibition,Calf thymus DNA [7],0%
same,inhibition,Calf thymus DNA [8],Dose-dependent effect
Cc1cc(NCCCCCCNc2cc(C)nc3ccc(N)cc23)c2cc(N)ccc2n1.Cl,T/C,P388 [14],254%
same,ΔTm,Calf thymus DNA [1],18 °C
Cc1cc(NCCCCCCCCNc2cc(C)nc3cc([N+](=O)[O-])ccc23)c2ccc([N+](=O)[O-])cc2n1.Cl,T/C,P388 [12],110%
same,Rf,[10],0.8

# Reference: ChEMBL document CHEMBL3272200, “Synthsis and antitumor properties of bis(quinaldine) derivatives” (J Med Chem, 1977)
